# Test results from the RNAGym collection of RNA variant scans (doi:10.1126/science.aae0568).
# This sample holds only a part of the variants without activity.
# B1: tRNA (parent)
# chain: GUUCCGUUGGCGUAAUGGUAACGCGUCUCCCUCCUAAGGAGAAGACUGCGGGUUCGAGUCCCGUACGGAACG
# Variants of: B1
# Assay: yeast fitness relative to wild type (ratio to wild type); higher = fitter; tRNA-Arg(CCU), competitive growth, 37 C, YPD
# Procedure, shortened: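 A pool of Saccharomyces cerevisiae strains, each with a tRNA-Arg(CCU) gene variant at the native genomic locus, was competed in YPD at 37°C for 24 hours across six parallel replicates. The variants had been chemically synthesised at a 3% per-site mutation rate over 69 sites, and gene amplicons before and after competition were read by 100-nucleotide paired-end sequencing. Darwinian fitness relative to wild type rested on changes in genotype frequencies. Genotypes required ≥ 100 starting reads, and estimates < 0.5 were set to 0.5.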
row,Variant,yeast fitness
1,U2A G12C G23C,≤ 0.5
2,U2A G12U C55U,≤ 0.5
3,U2A G12U G23A A36G G39A,0.584
4,U2A G17C A57C G63C C66U,≤ 0.5
5,U2A G17C C46G C66A A70C,0.605
6,U2A G17C C46U,≤ 0.5
7,U2A G17C C46U G67C,≤ 0.5
8,U2A G17C C49U,0.571
9,U2A G18A C22A C24G A43G C49G,0.634
10,U2A G18A C24A U28A U32C C60A,≤ 0.5
11,U2A G18A C30G U35C,≤ 0.5
12,U2A G18A G23C A45U,0.573
13,U2A G18A G44C,≤ 0.5
14,U2A G18C G23A G25C A37G A43C C55G G68A,0.558
15,U2A G23A C29G A40C C55G,≤ 0.5
16,U2A G23A C29G A45U C60G C61U A69G,≤ 0.5
17,U2A G23A C29G A69U,0.643
18,U2A G23A C29G C55U,≤ 0.5
19,U2A G23A C29G G58C C60U C66G,≤ 0.5
20,U2A G23C G58A,≤ 0.5
21,U2A G25A,0.828
22,U2A G25A A40C A65C,≤ 0.5
23,U2A G25A A69G,0.576
24,U2A G25A C31G G39C C49U C60G,≤ 0.5

row,Variant,yeast fitness
1,U2A G25C A36U,≤ 0.5
2,U2A G25C G38C C61U A70G,≤ 0.5
3,U2A G38C A69U,≤ 0.5
4,U2A G38C C55U,≤ 0.5
5,U2A G39A A69G,0.599
6,U2A G39A G48C,≤ 0.5
7,U2A G39A U47A C49U U54A,≤ 0.5
8,U2A G39C,0.75
9,U2A G39U C49A G58C,0.939
10,U2A G41C,0.757
11,U2A G44A C46U,0.621
12,U2A G44C C46A G56C,≤ 0.5
13,U2A G48A C60U A69U,≤ 0.5
14,U2A G48C A65C,0.593
15,U2A G48C G52C A57C G58A,≤ 0.5
16,U2A G50C,0.562
17,U2A G50C A57G,≤ 0.5
18,U2A G52C,0.65
19,U2A G56C A57G G68U,≤ 0.5
20,U2A G58A,0.838
21,U2A G58C C66U,0.702
22,U2A G63A,0.927
23,U2A G63C,0.673
24,U2A G67A,0.844

row,Variant,yeast fitness
1,U2A G67C,0.792
2,U2A G68U,0.773
3,U2A U3A,0.809
4,U2A U3A A45G C49U,0.609
5,U2A U3A G39A A42C,≤ 0.5
6,U2A U3A U26A A57U C62G C66U,≤ 0.5
7,U2A U3A U59G,≤ 0.5
8,U2A U3C,0.931
9,U2A U3C G6A C66G,≤ 0.5
10,U2A U3C G6A G39A,≤ 0.5
11,U2A U3C U26C U35A C62A,≤ 0.5
12,U2A U3G C5U C29G C30G C46G,≤ 0.5
13,U2A U3G C11A U16C C22G A57C C62A,0.572
14,U2A U3G G18A A20C C49U C55U,≤ 0.5
15,U2A U3G U32A C60A,≤ 0.5
16,U2A U7A C27U C46G,≤ 0.5
17,U2A U7A U32A,≤ 0.5
18,U2A U7C G17C C29A A45U U59C,0.902
19,U2A U7C G25A A36C C60A C62G,0.524
20,U2A U7C G25A A36U,≤ 0.5
21,U2A U7C G25A A36U C60A C62G,0.58
22,U2A U7C G25A A36U C62U G67A,≤ 0.5
23,U2A U7G C24G C29A A43U U53A A57U A65U,≤ 0.5
24,U2A U7G C27U G39C C60A,≤ 0.5

row,Variant,yeast fitness
1,U2A U8A C11G U54A,≤ 0.5
2,U2A U8A C29G C60U C62A,≤ 0.5
3,U2A U8A C33U A43U A57G,≤ 0.5
4,U2A U8A C33U A43U A57G G67U,≤ 0.5
5,U2A U8A G9A U13A C24A A45C,≤ 0.5
6,U2A U8C C24G A43U C46U,≤ 0.5
7,U2A U8C C30G U59A U64A,0.569
8,U2A U8G C33G G38A,≤ 0.5
9,U2A U13A A14C C33U,≤ 0.5
10,U2A U13A A14C C33U G52C,≤ 0.5
11,U2A U13A A21C A42G,≤ 0.5
12,U2A U13A C24A A45C,≤ 0.5
13,U2A U13A C24A C30A,≤ 0.5
14,U2A U13A C29U U35A C60U,≤ 0.5
15,U2A U13C U16A G56C A57G C62U,0.528
16,U2A U13C U19G C22U C31U A40U G67A,≤ 0.5
17,U2A U13G A14G U28A A36U A45U A57G,≤ 0.5
18,U2A U16A,0.989
19,U2A U16A C31G,0.875
20,U2A U16A C49A G50A G68C,≤ 0.5
21,U2A U16A C66U A69G,≤ 0.5
22,U2A U16A G56C A57G C62U,≤ 0.5
23,U2A U16A U19A C46U,0.714
24,U2A U16C,0.88

row,Variant,yeast fitness
1,U2A U16C C30A,0.558
2,U2A U16C C30A A69C,0.544
3,U2A U16C C30A C61G,≤ 0.5
4,U2A U16C C30A G67C,0.557
5,U2A U16C G44C G52A,≤ 0.5
6,U2A U16C G68A,≤ 0.5
7,U2A U16G A42G A43U C46U C62U,≤ 0.5
8,U2A U16G A70C,0.835
9,U2A U16G C27G C49G G67U,≤ 0.5
10,U2A U16G G23C C31U A36U U59A,≤ 0.5
11,U2A U16G G41C,0.649
12,U2A U16G G50C C55U C60G A69G,≤ 0.5
13,U2A U19A,0.931
14,U2A U19A A20C U26A,0.578
15,U2A U19A C27U G67A,≤ 0.5
16,U2A U26C,0.934
17,U2A U26G,0.821
18,U2A U28A A37C U64C A65G,≤ 0.5
19,U2A U28A C55G A70G,≤ 0.5
20,U2A U28A G51C A57C,≤ 0.5
21,U2A U28C G39A,0.508
22,U2A U28C G39A C62U A65U,≤ 0.5
23,U2A U28C G41C U54A,0.56
24,U2A U28G A40C G67C,0.639

row,Variant,yeast fitness
1,U2A U32A C62G,0.509
2,U2A U32A G67A,≤ 0.5
3,U2A U32C,0.954
4,U2A U32C C33A G51C G68A,≤ 0.5
5,U2A U32C U53C,≤ 0.5
6,U2A U35A A45C,≤ 0.5
7,U2A U35C,0.875
8,U2A U47C,1.08
9,U2A U47C C66U,0.683
10,U2A U47G G50C,≤ 0.5
11,U2A U54A,0.613
12,U2A U54A A65U,≤ 0.5
13,U2A U59C,0.995
14,U2A U59C C66G,0.537
15,U2A U64A,0.855
16,U2A U64A A70U,1.06
17,U2C A14C A15G U16A,≤ 0.5
18,U2C A14C A37U A40C,≤ 0.5
19,U2C A14C A40C,≤ 0.5
20,U2C A14C A40G,0.775
21,U2C A14C C31A,≤ 0.5
22,U2C A14C C46A,≤ 0.5
23,U2C A14C C46A A65G,≤ 0.5
24,U2C A14C G39A,≤ 0.5

row,Variant,yeast fitness
1,U2C A14G,0.863
2,U2C A14G A42C,0.575
3,U2C A14G A57C A69U,≤ 0.5
4,U2C A14G C22A C27A C29U A42C,≤ 0.5
5,U2C A14G C29A C46G,≤ 0.5
6,U2C A14G C46U,0.669
7,U2C A14G C46U C60A,≤ 0.5
8,U2C A14G G17A C46U C60A,≤ 0.5
9,U2C A14G G18A G41A A69C,≤ 0.5
10,U2C A14G G18A U32A C66G,≤ 0.5
11,U2C A14G G18A U32A G44A,0.527
12,U2C A14G G18A U32A G44A G56C,≤ 0.5
13,U2C A14G G48C,0.709
14,U2C A14U A21U,0.596
15,U2C A14U C31U C62G,≤ 0.5
16,U2C A14U C61G A70G,≤ 0.5
17,U2C A15C A20C A65U,0.52
18,U2C A15C C22A C31U C55A,≤ 0.5
19,U2C A15C C55G A57C,0.512
20,U2C A15C C55G A57C C66A,≤ 0.5
21,U2C A15C G23A C31G A45U,0.61
22,U2C A15C G23C C31A,≤ 0.5
23,U2C A15C U19C C22G C34U G39C C62U A65C,≤ 0.5
